# PDI inh: blocks human protein disulfide isomerase activity; P07237; PDI insulin aggregation turbidity, A650, 90 min; inhibition, % at 10 µM; 350,000 compounds, 0.052% hits; AID 588391;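 active means mean inhibition across replicates of 30% or more, whatever share of single replicates reach that level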
# ERp5 inh: blocks human ERp5 reductase activity on insulin; 350,000 compounds, 0.05% hits; inhibition, % at 9.99 µM; Q15084; ERp5 insulin aggregation, absorbance 650 nm, 90 min; AID 651711;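 active means mean replicate inhibition above about 25%, with every replicate also reaching it, limit read from the data, passing the limit was not always enough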
# Target sequence (Q15084 whole entry, looked up): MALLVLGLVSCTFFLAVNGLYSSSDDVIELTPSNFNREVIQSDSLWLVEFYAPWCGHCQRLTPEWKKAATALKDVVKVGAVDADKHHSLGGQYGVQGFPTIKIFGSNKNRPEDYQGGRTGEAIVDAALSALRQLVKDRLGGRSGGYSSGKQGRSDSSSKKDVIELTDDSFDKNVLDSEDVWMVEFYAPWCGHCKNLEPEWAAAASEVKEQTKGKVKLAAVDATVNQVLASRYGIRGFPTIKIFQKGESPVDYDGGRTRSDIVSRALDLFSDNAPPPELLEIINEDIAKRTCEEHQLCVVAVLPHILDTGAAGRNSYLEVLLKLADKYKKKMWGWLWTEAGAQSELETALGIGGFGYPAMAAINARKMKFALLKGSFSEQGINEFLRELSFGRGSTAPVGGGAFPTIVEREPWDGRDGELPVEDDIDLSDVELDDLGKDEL
# TbMetRS inhib: Trypanosoma brucei MetRS inhibition. purified T. brucei MetRS, ATP depletion, Kinase-Glo luminescence. inhibition, % at 11.9 µM. 360,000 compounds, 0.4% hits. AID 624268;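 active means inhibition above a per-plate cutoff of the control wells' mean inhibition plus 3 SD, cut at about 5.5% in these data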;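 further: 0% = DMSO wells median and 100% = median of wells with control inhibitor compound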
#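 Material: parasite MetRS enzyme / Replication: singlicate, one well per compound / Signal: luminescence of leftover ATP / Schedule: 2 h aminoacylation at 25 °C after 15 min preincubation / Medium: HEPES-MgCl2-KCl buffer plus DTT, spermine, BSA, pyrophosphatase / Doses: 11.9 µM single point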
# Tb MetRS conf: confirmation of Trypanosoma brucei MetRS inhibitors | shares compounds with TbMetRS inhib | inhibition, % at 11.9 µM | T. brucei MetRS enzyme, luminescence (ATP depletion) | 1,400 compounds, 93% hits; in the data active means inhibition above about 7%
# Jurkat cytotox: kills Jurkat cells in T. brucei MetRS counterscreen. shares compounds with TbMetRS inhib. Jurkat cells viability, ATP luminescence. inhibition, % at 8.3 µM. 1,400 compounds, 12% hits; in the data active means inhibition above about 15%;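 further: 0% = vehicle and 100% = reference inhibitor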
# Tb MetRS inh FP: inhibits T. brucei methionyl tRNA synthetase in orthogonal FP test; purified T. brucei MetRS, fluorescence polarization; shares compounds with TbMetRS inhib; inhibition, % at 11.9 µM; 1,400 compounds, 44% hits; in the data active means inhibition above about 17%;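 further: 0% = vehicle wells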
# Active calls of the source: *; x = no result given. Most compounds without a hit are left out; they make up all but 0.4% or so of the library.
SMILES,PDI inh,ERp5 inh,TbMetRS inhib,Tb MetRS conf,Jurkat cytotox,Tb MetRS inh FP
CO[C@H]1CN(C)C(=O)c2cc(NS(=O)(=O)c3cccc(F)c3)ccc2OC[C@H](C)NC[C@@H]1C,x,2.3,x,x,x,x
Fc1ccccc1COc1ccc(Br)cc1CNCC1CCCO1 (configuration not stated),-6.4,0.8,-0.8,x,x,x
Fc1ccc2[nH]c3c(NCc4ccccc4)ncnc3c2c1,-1.1,2.8,83.8*,92.1*,29.9*,81.7*
CC(C)NC(=O)N(C)C[C@@H]1Oc2ncc(C#Cc3ccncc3)cc2C(=O)N([C@H](C)CO)C[C@@H]1C,x,-0.7,x,x,x,x
C[C@H]1CN([C@@H](C)CO)C(=O)c2cc(NS(C)(=O)=O)ccc2O[C@@H]1CN(C)C(=O)Nc1cccc2ccccc12,x,4.9,x,x,x,x
COc1ccc2[nH]c3c(=O)n(CCN4CCOCC4)cnc3c2c1,-12.4,-5.3,-1.2,x,x,x
COc1ccc(S(=O)(=O)N(C)C[C@@H]2OCCCC[C@H](C)Oc3ccc(NC(=O)Cc4ccccc4)cc3C(=O)N([C@H](C)CO)C[C@@H]2C)cc1,x,1.2,x,x,x,x
c1ccc(CCc2cccnc2)cc1,0.5,1.1,-0.4,x,x,x
COc1ccc(-n2c(SC)nnc2-c2c[nH]c3ccccc23)cc1,x,-0.2,1.0,x,x,x
CCCNC(=O)N1[C@@H](CO)[C@@H]2c3ccccc3N(C(=O)Nc3cccc(F)c3)C[C@@H]21,x,3.6,x,x,x,x
O=C(O)C[C@H]1CC[C@@H](NC(=O)c2ccncc2)[C@@H](CO)O1,x,-5.4,x,x,x,x
Cc1ccc(NS(=O)(=O)c2c(C)[nH]c(C)c2C(=O)N2CCCCC2)c(Br)c1,2.6,3.3,23.6*,39.1*,2.0,15.2
C[C@H](CO)N1C[C@H](C)[C@H](CN(C)Cc2ccc(C(=O)O)cc2)Oc2ccc(NC(=O)Cn3cnnn3)cc2C1=O,x,1.7,x,x,x,x
Cc1ccc(S(=O)(=O)N[C@H]2CC[C@H](CCNC(=O)CN3CCOCC3)O[C@H]2CO)cc1,x,3.4,x,x,x,x
CC(C)(C)OC(=O)N1CCC[C@H]1C(=O)NCc1ccc(Cl)cc1Cl,-0.8,-2.1,5.7*,14.5*,0.5,1.6
O=C(C1=C[C@@H](c2ccc3c(c2)OCO3)C[C@@H](OCCCCO)O1)N1CCN(Cc2ccc3c(c2)OCO3)CC1,-12.6,0.3,17.6*,55.5*,1.8,24.9*
CCCn1cnc2cc(NCc3cccc(OC)c3O)ccc21,2.1,x,8.4*,15.2*,-0.1,3.0
Cc1noc(C)c1COC(=O)CCCOc1ccc(Cl)cc1Cl,-0.9,x,7.0*,18.6*,-2.0,14.7
COc1ccc(NC(=O)CCNS(=O)(=O)c2ccc(Br)s2)cc1,-0.6,-8.1,2.0,x,x,x
NNC(=O)c1cc(C2CC2)nc2ccc(Br)cc12,-2.7,1.3,-0.6,x,x,x
Clc1ccc(OCCCN2CCCCC2)c(Br)c1,5.4,7.0,17.1*,28.3*,3.4,11.1
O=C(C[C@H]1C[C@H]2c3cc(NC(=O)NC4CCCCC4)ccc3O[C@H]2[C@@H](CO)O1)NC1CCCC1,x,-3.7,x,x,x,x
C[C@H](O)[C@@H]1C(=O)N2CCc3c([nH]c4ccccc34)[C@@H]2C[C@@H]1N(C)S(=O)(=O)c1ccccc1,11.4,-1.0,27.2*,23.4*,5.3,8.2
COc1ccc(C(=O)N(C)[C@H]2C[C@H]3c4[nH]c5ccccc5c4CCN3C(=O)[C@H]2CO)cc1,5.4,0.1,44.2*,62.5*,-4.0,26.1*
CCN(c1ccccc1)S(=O)(=O)c1ccc(OC)c(NC(=O)c2cc(Cl)ccn2)c1,-6.1,-12.5,-0.2,x,x,x
SMILES,PDI inh,ERp5 inh,TbMetRS inhib,Tb MetRS conf,Jurkat cytotox,Tb MetRS inh FP
CC1CCCN(CCOCCOc2ccc(Cl)cc2Br)C1 (configuration not stated),-8.7,x,2.6,x,x,x
NCC[C@H]1CC[C@H](NC(=O)c2ccccc2F)[C@@H](CO)O1,x,-2.5,x,x,x,x
COc1ccc(OCc2cc(C(=O)NC(C)c3nc(C)cs3)no2)c(Cl)c1 (configuration not stated),-4.7,-4.2,0.8,x,x,x
C[C@@H]1CN([C@@H](C)CO)C(=O)c2cc(NC(=O)Nc3ccc(C(F)(F)F)cc3)ccc2O[C@H]1CN(C)C(=O)Nc1ccccc1,x,-3.5,x,x,x,x
C[C@H](CO)N1C[C@H](C)[C@H](CN(C)S(C)(=O)=O)Oc2c(NC(=O)NC3CCCCC3)cccc2C1=O,x,7.1,x,x,x,x
C=CCNC(=S)NNC(=O)COc1ccc2cc(Br)ccc2c1,-10.5,-1.3,19.4*,46.5*,-0.7,23.6*
C[C@@H]1CN([C@H](C)CO)C(=O)Cc2cc(NS(=O)(=O)c3ccc(F)cc3)ccc2O[C@@H]1CN(C)C(=O)Nc1ccccc1,x,-0.4,x,x,x,x
CC(C)C#Cc1cnc2c(c1)C(=O)N([C@H](C)CO)C[C@H](C)[C@H](CN(C)S(=O)(=O)c1cn(C)cn1)O2,x,-4.3,x,x,x,x
OCCNc1nc(Nc2ccc(O)cc2)nc2ccccc12,-1.5,2.7,5.5,x,x,x
O=C(/C=C/c1cccnc1)c1cccc(O)c1,44.4*,3.9,0.2,x,x,x
COc1ccc(S(=O)(=O)Nc2ccc3c(c2)C(=O)N([C@H](C)CO)C[C@@H](C)[C@H](CN(C)S(=O)(=O)c2cccs2)OCCCC[C@H](C)O3)cc1,x,2.7,x,x,x,x
CC(C)NC(=O)Nc1ccc2c(c1)C(=O)N([C@@H](C)CO)C[C@H](C)[C@H](CN(C)C)OCCCC[C@@H](C)O2,x,1.4,x,x,x,x
C[C@H](CO)N1C[C@H](C)[C@@H](CN(C)S(=O)(=O)c2ccccc2)Oc2ccc(NC(=O)Nc3ccccc3)cc2C1=O,0.4,0.6,7.2*,18.9*,-2.8,2.9
CCOc1ccc2[nH]c3c(NCCN(C)C)ncnc3c2c1,1.8,0.6,0.4,x,x,x
C[C@H](CO)N1C[C@H](C)[C@@H](CN(C)Cc2ccncc2)Oc2ccc(NC(=O)Cc3cn(C)c4ccccc34)cc2C1=O,x,-3.3,x,x,x,x
Clc1ccc(CN2C3=NCCN3c3ccccc32)cc1Cl,-6.0,x,7.4*,11.6*,15.8*,0.7
CC(=O)Nc1cccc(-c2nc3ccccc3[nH]2)c1,9.8,3.2,0.2,x,x,x
COc1cc(C2C(C#N)=C(N)Oc3cc(C)oc(=O)c32)cc2c1OCO2 (configuration not stated),-0.8,x,0.5,x,x,x
O=C(Nc1nc2c(s1)CCCC2)C1CCCN1C(=O)c1cccs1 (configuration not stated),-1.1,x,5.9*,2.7,-6.6,5.5
C[C@@H](NC(=O)C[C@H]1C[C@H]2c3cc(NC(=O)CN(C)C)ccc3O[C@H]2[C@@H](CO)O1)c1ccccc1,x,3.4,x,x,x,x
Cc1ccc(-c2ccc3c(c2)O[C@H](CN(C)Cc2ccncc2)[C@@H](C)CN([C@H](C)CO)S3(=O)=O)cc1,x,-0.2,x,x,x,x
CCC(=O)N1CC2(C1)[C@H](c1ccc(-c3ccc(F)cc3)cc1)[C@@H](CO)N2S(C)(=O)=O,x,0.7,x,x,x,x
OCCCNc1ncnc2c1[nH]c1ccccc12,-2.1,0.2,22.1*,38.8*,2.5,22.7*
C[C@@H]1CCCCO[C@H](CN(C)Cc2ccncc2)[C@H](C)CN([C@@H](C)CO)C(=O)c2cc(NS(=O)(=O)c3ccccc3)ccc2O1,x,3.8,x,x,x,x
COc1ccc(/C=C2\SC(=O)N=C2N)cc1,12.1,6.9,22.2*,66.6*,1.1,37.0*
c1ccc(CNc2ncnc3nc[nH]c23)cc1,0.4,1.8,1.6,x,x,x
CN(C)CCCNC(=O)C[C@H]1CC[C@H]2[C@@H](COc3ccc(NC(=O)c4ccc5c(c4)OCO5)cc3C(=O)N2C)O1,x,-2.0,x,x,x,x
CC(C)NC(=O)Nc1ccc2c(c1)C(=O)N([C@H](C)CO)C[C@H](C)[C@H](CN(C)Cc1ccc(Cl)c(Cl)c1)OCCCC[C@H](C)O2,x,5.6,x,x,x,x

# Compound activity as filed in PubChem BioAssay.
